From ChEMBL document CHEMBL2406988, “Inhibition of the human proteasome by imidazoline scaffolds” (J Med Chem, 2013)
≈ marks a conversion by molar mass, not a printed value. Calls of active or inactive are those of the source. No cut-off for these calls is given here.

What was measured:
[1] = Inhibition of chymotryptic-like activity of human 20S proteasome using Suc-LLVY-AMC as substrate measured every min over 30 mins by fluorescence assay
[2] = Inhibition of NFkappaB-mediated gene transcription in human HeLa cells after 1 hr by Dual-Glo luciferase reporter assay; assay type: cell-based
[3] = system: THP-1; test: Cytotoxicity against wild type human THP1 cells assessed as cell viability at 10 uM after 72 hrs by MTS assay relative to vehicle-treated control; assay type: functional; details: THP-1, 72 h, read-out: Activity
In short: (§1)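 THP-1 cells in RPMI-1640 with 10% FBS, penicillin/streptomycin, 1 mM sodium pyruvate and 0.2 mM L-glutamine at 37°C, 5% CO2. […] Compound in DMSO, final 10 μM, 0.5% DMSO, 72 h. MTS (CellTiter 96 AQueous One) read at 490 nm, background-subtracted, as % of vehicle.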

[4] = system: THP-1; test: Cytotoxicity against bortezomib-resistant human THP1 cells assessed as cell viability at 10 uM after 72 hrs by MTS assay relative to vehicle-treated control; assay type: functional; details: for viability at 10 µM: THP-1, 72 h, read-out: Activity; in short: as §1
[5] = Solubility of the compound in dextrose-water solution at pH 6.5 after 5 mins; assay type: physicochemical; details: buffer, pH 6.5, 5 min
In short: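 1 mL of 5% dextrose in water is brought to pH 6.5 with 3 μl 2 N HCl. Solid is added in 0.5 mg portions, then 0.1 mg near saturation. Each addition is vortexed 40 s and sonicated 30 s at 37.5°C, then held 5 min at 37.5°C and judged visually.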

[6] = species on record: Homo sapiens; test: Non-competitive inhibition of chymotryptic-like activity of human 20S proteasome using Suc-LLVY-AMC as substrate
In short: (§2)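 Kinetics: purified human 20S proteasome with vehicle or inhibitor at 1.25, 2.5 or 5 μM across varying Suc-LLVY-AMC concentrations. Velocity is followed by AMC fluorescence as in the activity assay. Vmax and Km come from Michaelis-Menten fits with a Lineweaver-Burk plot.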

[7] = species on record: Homo sapiens; test: Non-competitive inhibition of chymotryptic-like activity of human 20S proteasome using Suc-LLVY-AMC as substrate at 1.25 to 5 uM; in short: as §2
[8] = system: THP-1; test: cells; details: Homo sapiens, THP-1, 72 h, read-out: Activity
[9] = system: THP-1; test: Cytotoxicity against wild type human THP1 cells assessed as cell viability at 0.5 uM after 72 hrs by MTS assay relative to vehicle-treated control; details: THP-1, 72 h, read-out: Activity
[10] = Inhibition of 20S proteasome (unknown origin); design: species or system Homo sapiens

Compound	IC50 [1] [µM]	further results
c1ccc(Cn2c(-c3ccccc3)nc(-c3ccccc3)c2-c2ccccc2)cc1	> 10	IC50 [2]: > 10 µM
CCOC(=O)[C@]1(c2ccccc2)N=C(c2ccccc2)N(Cc2ccccc2)[C@@H]1c1ccc(N)cc1	3.52	–
CCOC(=O)[C@]1(c2ccccc2)N=C(c2ccccc2)N(Cc2ccccc2)[C@@H]1c1ccc(C(F)(F)F)cc1	4.81	–
CCOC(=O)[C@]1(c2ccccc2)N=C(c2ccc(OC)cc2)N(Cc2ccccc2)[C@@H]1c1ccc(C#N)cc1 (racemic)	> 10	–
CCOC(=O)[C@]1(c2ccccc2)N=C(c2ccccc2)N(Cc2ccccc2)[C@@H]1c1ccc(SC)cc1 (racemic)	2.77	–
CCOC(=O)[C@]1(c2ccccc2)N=C(c2ccccc2)N(Cc2ccccc2)[C@@H]1c1ccncc1	> 10	–
CCOC(=O)[C@]1(c2ccccc2)N=C(c2ccc(OC)cc2)N(Cc2ccccc2)[C@@H]1c1ccc(C(N)=O)cc1 (racemic)	> 10	–
NC(=O)[C@]1(c2ccccc2)N=C(c2ccccc2)N(Cc2ccccc2)[C@@H]1c1ccccc1	> 10	IC50 [2]: > 20 µM
O=C(OCCO)[C@]1(c2ccccc2)N=C(c2ccccc2)N(Cc2ccccc2)[C@@H]1c1ccccc1 (racemic)	3.2	IC50 [2]: 10.9 µM
CCOC(=O)[C@]1(c2ccccc2)N=C(c2ccccc2)N(Cc2ccccc2)[C@@H]1c1ccccc1	2.58	IC50 [2]: 2.5 µM; inhibition [6]: Active; solubility [5]: 1910 µg/mL (≈ 4150 µM); Activity [4]: Active
CCOC(=O)[C@]1(c2ccccc2)N=C(c2ccccc2)N(Cc2ccc(OC)cc2)[C@@H]1c1ccccc1	2.73	–
CCOC(=O)[C@]1(c2ccccc2)N=C(c2ccccc2)N(Cc2ccccc2)[C@@H]1c1ccc(Cl)cc1	2.23	–
CCOC(=O)[C@]1(c2ccccc2)N=C(c2ccccc2)N(Cc2ccco2)[C@@H]1c1ccccc1	7.04	–
CCOC(=O)[C@]1(c2ccccc2)N=C(c2ccccc2)N(Cc2ccccc2)[C@@H]1c1ccc(S(C)(=O)=O)cc1 (racemic)	> 10	–
CCOC(=O)[C@]1(c2ccccc2)N=C(c2ccccc2)N(Cc2ccccc2)[C@@H]1c1ccc([N+](=O)[O-])cc1	6.71	–
CCOC(=O)[C@]1(c2ccccc2)N=C(c2ccccc2)N(S(=O)(=O)c2ccc(C)cc2)[C@@H]1c1ccccc1	> 10	–
c1ccc(CN2CCN=C2c2ccccc2)cc1	> 10	IC50 [2]: > 10 µM
CCOC(=O)[C@]1(c2ccccc2)N=C(c2ccc(OC)cc2)N(Cc2ccccc2)[C@@H]1c1ccc(NCc2ccccc2)cc1 (racemic)	–	inhibition [7]: Active; viability at 10 µM [3]: 4%; viability at 10 µM [4]: 19%
CCOC(=O)[C@]1(c2ccccc2)N=C(c2ccc(OC)cc2)N(Cc2ccccc2)[C@@H]1c1ccc(NC(C)=O)cc1 (racemic)	2.17	–
O=C(OCc1ccccc1)[C@]1(c2ccccc2)N=C(c2ccccc2)N(Cc2ccccc2)[C@@H]1c1ccccc1	2.4	IC50 [2]: 3.5 µM
c1ccc(CN2C(c3ccccc3)=N[C@@H](c3ccccc3)[C@H]2c2ccccc2)cc1	> 10	IC50 [2]: > 10 µM
CCOC(=O)[C@]1(c2ccccc2)N=C(c2ccc(Br)cc2)N(Cc2ccccc2)[C@@H]1c1ccccc1 (racemic)	3.19	–
CCOC(=O)[C@]1(c2ccccc2)N=C(c2ccccc2)N(C(C)=O)[C@@H]1c1ccccc1	> 10	–
COC(=O)[C@]1(c2ccccc2)N=C(c2ccccc2)N(Cc2ccccc2)[C@@H]1c1ccccc1	5.4	IC50 [2]: 7.5 µM
CCOC(=O)[C@]1(c2ccccc2)N=C(c2ccccc2)N(Cc2ccc(F)cc2)[C@@H]1c1ccccc1	3.71	–
CC(C)C[C@H](NC(=O)[C@H](Cc1ccccc1)NC(=O)c1cnccn1)B(O)O [BORTEZOMIB]	–	viability at 0.5 µM [8]: 68%; viability at 0.5 µM [9]: < 5%; IC50 [10]: 0.005 µM
CCOC(=O)[C@]1(c2ccccc2)N=C(c2ccccc2)N(Cc2ccccc2)[C@@H]1c1ccco1	6.13	–
CCOC(=O)[C@]1(c2ccccc2)N=C(c2ccccc2)N[C@@H]1c1ccccc1	> 10	–
CCOC(=O)[C@]1(c2ccccc2)N=C(c2ccccc2)N(C(=O)c2ccccc2)[C@@H]1c1ccccc1	> 10	–

Now from value to compound, other results behind:

IC50 [1] [µM]	Compound	further results
1.08	CCOC(=O)[C@]1(c2ccccc2)N=C(c2ccc(OC)cc2)N(Cc2ccccc2)[C@@H]1c1ccc(NS(=O)(=O)Cc2ccccc2)cc1	–
1.44	CCOC(=O)[C@]1(c2ccccc2)N=C(c2ccc(OC)cc2)N(Cc2ccccc2)[C@@H]1c1ccc(NC(=O)c2ccccc2)cc1 (racemic)	–
1.97	CCOC(=O)[C@]1(c2ccccc2)N=C(c2ccc(OC)cc2)N(Cc2ccccc2)[C@@H]1c1ccc(N)cc1 (racemic)	viability at 10 µM [3]: 44%; viability at 10 µM [4]: 98%
0.53	CCOC(=O)[C@]1(c2ccccc2)N=C(c2ccc(OC)cc2)N(Cc2ccccc2)[C@@H]1c1ccc(NS(=O)(=O)c2ccc(OC)cc2OC)cc1 (racemic)	–
1.4	c1ccc(CN2C(c3ccccc3)=N[C@H](c3ccccc3)[C@H]2c2ccccc2)cc1	IC50 [2]: 4.6 µM
0.91	CCOC(=O)[C@]1(c2ccccc2)N=C(c2ccc(OC)cc2)N(Cc2ccccc2)[C@@H]1c1ccc(NS(=O)(=O)C2CC2)cc1 (racemic)	–
0.13	CCOC(=O)[C@]1(c2ccccc2)N=C(c2ccc(OC)cc2)N(Cc2ccccc2)[C@@H]1c1ccc(NCC2CCCCC2)cc1 (racemic)	viability at 10 µM [3]: 4%; viability at 10 µM [4]: 5%
1.9	CCOC(=O)[C@]1(c2ccccc2)N=C(c2ccccc2)N(Cc2ccc(Br)cc2)[C@@H]1c1ccccc1	solubility [5]: < 500 µg/mL
0.58	CCOC(=O)[C@]1(c2ccccc2)N=C(c2ccc(OC)cc2)N(Cc2ccccc2)[C@@H]1c1ccc(NS(=O)(=O)c2ccccc2)cc1 (racemic)	–
0.47	CCOC(=O)[C@]1(c2ccccc2)N=C(c2ccccc2)N(Cc2ccccc2)[C@@H]1c1ccc(NCc2ccccc2)cc1 (racemic)	–
2.02	CCOC(=O)[C@]1(c2ccccc2)N=C(c2ccccc2)N(Cc2ccc(Cl)cc2)[C@@H]1c1ccccc1	solubility [5]: < 500 µg/mL
1.22	CCOC(=O)[C@]1(c2ccccc2)N=C(c2ccc(OC)cc2)N(Cc2ccccc2)[C@@H]1c1ccc(NS(=O)(=O)N(C)C)cc1 (racemic)	–
0.63	CCOC(=O)[C@]1(c2ccccc2)N=C(c2ccc(OC)cc2)N(Cc2ccccc2)[C@@H]1c1ccc(NC(=N)N)cc1 (racemic)	–
1.27	CCOC(=O)[C@]1(c2ccccc2)N=C(c2ccc(OC)cc2)N(Cc2ccccc2)[C@@H]1c1ccccc1 (racemic)	–
0.37	CCOC(=O)[C@]1(c2ccccc2)N=C(c2ccc(OC)cc2)N(Cc2ccccc2)[C@@H]1c1ccc(NCc2cc(OC)c(OC)c(OC)c2)cc1 (racemic)	viability at 10 µM [3]: 24%; viability at 10 µM [4]: 34%
1.08	CCOC(=O)[C@]1(c2ccccc2)N=C(c2ccccc2)N(Cc2ccccc2)[C@@H]1c1ccc(NS(=O)(=O)c2ccccc2)cc1 (racemic)	–
0.54	CCOC(=O)[C@]1(c2ccccc2)N=C(c2ccc(OC)cc2)N(Cc2ccccc2)[C@@H]1c1ccc(NCc2ccc(O)cc2)cc1 (racemic)	viability at 10 µM [3]: 23%; viability at 10 µM [4]: 36%
